Experimental data as given in ChEMBL document CHEMBL1122281, “Synthesis and antifilarial activity of N-[4-[[4-alkoxy-3-[(dialkylamino)methyl]phenyl]amino]- 2-pyrimidinyl]-N'-phenylguanidines” (J Med Chem, 1983).

Columns and labels:
Litomosoides carinii [1] = assay: Antifilarial activity against Litomosoides carinii infections in the Jird at dose 100 mg/kg administered orally; assay type: functional; details: route oral
Procedure, shortened: (§1)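 L. carinii-infected jirds were dosed. Survivors were killed 55–70 days after the first dose, and the pleural and peritoneal cavities were searched for adult worms. Live worms at autopsy were scored as a percentage relative to sham-dosed controls. Adult worm reduction above 60% was the activity criterion.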

Litomosoides carinii [2] = assay: Antifilarial activity against Litomosoides carinii infections in the Jird at dose 25 mg/kg administered orally; assay type: functional; details: route oral; procedure, shortened: as §1
[3] = Antifilarial activity against Litomosoides carinii infections in the Jird at dose 100 mg/kg administered subcutaneously; two or more animals died prematurely considered to be drug toxicity.; assay type: organism-based, Meriones unguiculatus; parameters: dose 100 mg/kg, route subcutaneous; details: gerbil, in vivo, sc
Procedure, shortened: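 Jirds infected with Litomosoides carinii. Surviving animals killed 55–70 days after first drug dose; pleural and peritoneal cavities searched for adult worms. Live worm count at autopsy scored as percentage relative to sham-dosed controls. Activity criterion: adult worm reduction exceeding 60%.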

Litomosoides carinii [4] = assay: Antifilarial activity against Litomosoides carinii infections in the Jird at dose 25 mg/kg administered subcutaneously; assay type: functional; details: route subcutaneous; procedure, shortened: as §1
Litomosoides carinii [5] = assay: Antifilarial activity against Litomosoides carinii infections in the Jird at dose 3 mg/kg administered orally; assay type: functional; details: route oral; procedure, shortened: as §1
Litomosoides carinii [6] = assay: Antifilarial activity against Litomosoides carinii infections in the Jird at dose 6 mg/kg administered subcutaneously; assay type: functional; details: route subcutaneous; procedure, shortened: as §1
Litomosoides carinii [7] = assay: (§2) Antifilarial activity against Litomosoides carinii infections in the Jird at dose 100 mg/kg administered subcutaneously; assay type: functional; details: route subcutaneous; procedure, shortened: as §1
Litomosoides carinii [8] = assay: as §2; assay type: functional; details: route subcutaneous; procedure, shortened: as §1; remark: listed apart in the source
Litomosoides carinii [9] = assay: Antifilarial activity against Litomosoides carinii infections in the Jird at dose 200 mg/kg administered orally; assay type: functional; details: route oral; procedure, shortened: as §1
Litomosoides carinii [10] = assay: Antifilarial activity against Litomosoides carinii infections in the Jird at dose 400 mg/kg administered subcutaneously; assay type: functional; details: route subcutaneous; procedure, shortened: as §1
Litomosoides carinii [11] = assay: Antifilarial activity against Litomosoides carinii infections in the Jird at dose 400 mg/kg administered orally; assay type: functional; details: route oral; procedure, shortened: as §1
Litomosoides carinii [12] = assay: Antifilarial activity against Litomosoides carinii infections in the Jird at dose 100 mg/kg administered subcutaneously; details: route subcutaneous
Litomosoides carinii [13] = assay: Antifilarial activity against Litomosoides carinii infections in the Jird at dose 600 mg/kg administered orally; assay type: functional; details: route oral; procedure, shortened: as §1
Litomosoides carinii [14] = assay: Antifilarial activity against Litomosoides carinii infections in the Jird at dose 200 mg/kg administered subcutaneously; assay type: functional; details: route subcutaneous; procedure, shortened: as §1
Litomosoides carinii [15] = assay: Antifilarial activity against Litomosoides carinii infections in the Jird at dose 50 mg/kg administered subcutaneously; assay type: functional; details: route subcutaneous; procedure, shortened: as §1
Litomosoides carinii [16] = assay: Antifilarial activity against Litomosoides carinii infections in the Jird at dose 6.25 mg/kg administered subcutaneously; assay type: functional; details: route subcutaneous; procedure, shortened: as §1
Litomosoides carinii [17] = assay: Antifilarial activity against Litomosoides carinii infections in the Jird at dose 1.56 mg/kg administered subcutaneously; assay type: functional; details: route subcutaneous; procedure, shortened: as §1
Litomosoides carinii [18] = assay: Antifilarial activity against infections of Litomosoides carinii in the Jird by oral route(dose (mg/kg) is given in parentheses); assay type: functional; procedure, shortened: as §1

CCNCc1cc(Nc2cc(C(F)(F)F)nc(/N=C(\N)Nc3ccc(Cl)cc3)n2)ccc1OC
Reduction of live worms (Litomosoides carinii [1]): 100% | Reduction of live worms (Litomosoides carinii [2]): 94% | Animals dead [3]: > 2 | Reduction of live worms (Litomosoides carinii [4]): 100% | Reduction of live worms (Litomosoides carinii [5]): 81% | Reduction of live worms (Litomosoides carinii [6]): 92%

CCN(CC)Cc1cc(Nc2cc(C)nc(/N=C(\N)Nc3cc(Cl)cc(Cl)c3)n2)ccc1O
Reduction of live worms (Litomosoides carinii [7]): 68% | Animals dead [3]: > 2 | Reduction of live worms (Litomosoides carinii [8]): 0%

CN1CCN(Cc2cc(Nc3cc(C(F)(F)F)nc(/N=C(\N)Nc4ccc(Cl)c(Cl)c4)n3)ccc2O)CC1
Reduction of live worms (Litomosoides carinii [1]): 100% | Reduction of live worms (Litomosoides carinii [9]): 100% | Reduction of live worms (Litomosoides carinii [2]): 100% | Animals dead [3]: > 2 | Reduction of live worms (Litomosoides carinii [5]): 0% | Reduction of live worms (Litomosoides carinii [10]): 99% | Reduction of live worms (Litomosoides carinii [11]): 100%

CCOc1ccc(Nc2nc(/N=C(\N)Nc3ccc(Cl)c(Cl)c3)nc3c2CCCC3)cc1CN(CC)CC
Reduction of live worms (Litomosoides carinii [2]): 54% | Animals dead [3]: > 2 | Reduction of live worms (Litomosoides carinii [12]): 0%

CCCCN(CC)CCNc1cc(C)nc(/N=C(\N)Nc2ccc(Cl)c(Cl)c2)n1
Reduction of live worms (Litomosoides carinii [13]): 66%

CN1CCN(Cc2cc(Nc3cc(C(F)(F)F)nc(/N=C(\N)Nc4ccc(C(F)(F)F)cc4)n3)ccc2O)CC1
Reduction of live worms (Litomosoides carinii [1]): 100% | Reduction of live worms (Litomosoides carinii [14]): 96% | Reduction of live worms (Litomosoides carinii [2]): 40% | Reduction of live worms (Litomosoides carinii [5]): 5%

CCN(CC)C(=O)N1CCN(C)CC1 [DIETHYLCARBAMAZINE]
Reduction of live worms (Litomosoides carinii [7]): 100% | Reduction of live worms (Litomosoides carinii [15]): 89%

COC(=O)Nc1nc2cc(C(=O)c3ccccc3)ccc2[nH]1 [MEBENDAZOLE]
Reduction of live worms (Litomosoides carinii [4]): 100% | Reduction of live worms (Litomosoides carinii [16]): 100% | Reduction of live worms (Litomosoides carinii [17]): 97%

Cc1ccc(C(=O)Nc2ccc(S(=O)(=O)O)c3cc(S(=O)(=O)O)cc(S(=O)(=O)O)c23)cc1NC(=O)c1cccc(NC(=O)Nc2cccc(C(=O)Nc3cc(C(=O)Nc4ccc(S(=O)(=O)O)c5cc(S(=O)(=O)O)cc(S(=O)(=O)O)c45)ccc3C)c2)c1 [SURAMIN]
Reduction of live worms (Litomosoides carinii [18]): 98%
